This is an account of results in ChEMBL document CHEMBL1828531, “Pyrazol-3-propanoic acid derivatives as novel inhibitors of leukotriene biosynthesis in human neutrophils” (Eur J Med Chem, 2011).

Where only a bound is given, the exact number is not on record here.

The target of the first assay is T1, Polyunsaturated fatty acid lipoxygenase ALOX15 (Homo sapiens, UniProt P16050).
T1 sequence (P16050 whole entry): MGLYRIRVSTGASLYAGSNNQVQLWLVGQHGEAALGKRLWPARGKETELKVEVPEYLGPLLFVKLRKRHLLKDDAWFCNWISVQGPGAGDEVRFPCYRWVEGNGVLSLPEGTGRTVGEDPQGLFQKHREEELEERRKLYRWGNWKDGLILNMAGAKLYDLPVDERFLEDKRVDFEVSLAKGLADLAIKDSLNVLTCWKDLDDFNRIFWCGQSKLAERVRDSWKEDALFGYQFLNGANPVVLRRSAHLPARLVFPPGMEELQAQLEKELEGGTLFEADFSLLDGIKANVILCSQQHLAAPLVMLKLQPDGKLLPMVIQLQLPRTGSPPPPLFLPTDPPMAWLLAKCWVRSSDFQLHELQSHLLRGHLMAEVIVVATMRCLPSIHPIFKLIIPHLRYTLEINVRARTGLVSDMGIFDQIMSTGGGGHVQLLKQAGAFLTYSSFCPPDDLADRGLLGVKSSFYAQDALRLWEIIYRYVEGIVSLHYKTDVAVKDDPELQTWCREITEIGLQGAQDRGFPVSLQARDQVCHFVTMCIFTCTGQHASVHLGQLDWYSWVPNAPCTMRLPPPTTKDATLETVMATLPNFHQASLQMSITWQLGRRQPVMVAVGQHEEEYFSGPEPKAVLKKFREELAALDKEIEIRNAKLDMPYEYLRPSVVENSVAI
Nature of the assay: Inhibition of 15-Lipoxygenase-mediated 15-HETE in human neutrophil after 15 mins by HPLC analysis.
Details: not given
In outline:
(§1)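 Freshly isolated human blood neutrophils, 5 × 10^6/mL in PBS pH 7.4 with 1 mg/mL glucose and 1 mM CaCl2, preincubated with compound 15 min at RT. Stimulated with 2.5 µM A23187 plus 20 µM AA for 10 min at 37 °C. Stopped with methanol/HCl, PGB1 internal standard. 12-HETE or 15-HETE measured by HPLC. Residual activity tested at 30 µM.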
What is called IC50 is the point on the concentration scale where inhibition reaches its midpoint. Read a low IC50 as greater potency. As to `CCOC(=O)C1CCN(C(=O)CCc2cc(-c3ccc(C)cc3)n(-c3ccccc3)n2)CC1`, the IC50 was more than 10 µM.

`CC(C)(C)c1ccc(CN2CCN(C(=O)CCc3cc(-c4ccc(F)cc4)n(-c4ccc(Cl)nn4)n3)CC2)cc1`: the IC50 is more than 10 µM.

`CCOC(=O)C1CCN(C(=O)CCc2cc(-c3ccc(C(F)(F)F)cc3)n(-c3ccc(Cl)nn3)n2)CC1` came in with an IC50 of more than 10 µM.

`Cc1ccc(-c2cc(CCC(=O)Oc3ccc(C(C)C)cc3)nn2-c2ccc3ccccc3n2)cc1` returned an IC50 of more than 10 µM.

The target in the next assay is T2, Polyunsaturated fatty acid 5-lipoxygenase (Homo sapiens) (UniProt P09917).
T2 sequence (whole entry): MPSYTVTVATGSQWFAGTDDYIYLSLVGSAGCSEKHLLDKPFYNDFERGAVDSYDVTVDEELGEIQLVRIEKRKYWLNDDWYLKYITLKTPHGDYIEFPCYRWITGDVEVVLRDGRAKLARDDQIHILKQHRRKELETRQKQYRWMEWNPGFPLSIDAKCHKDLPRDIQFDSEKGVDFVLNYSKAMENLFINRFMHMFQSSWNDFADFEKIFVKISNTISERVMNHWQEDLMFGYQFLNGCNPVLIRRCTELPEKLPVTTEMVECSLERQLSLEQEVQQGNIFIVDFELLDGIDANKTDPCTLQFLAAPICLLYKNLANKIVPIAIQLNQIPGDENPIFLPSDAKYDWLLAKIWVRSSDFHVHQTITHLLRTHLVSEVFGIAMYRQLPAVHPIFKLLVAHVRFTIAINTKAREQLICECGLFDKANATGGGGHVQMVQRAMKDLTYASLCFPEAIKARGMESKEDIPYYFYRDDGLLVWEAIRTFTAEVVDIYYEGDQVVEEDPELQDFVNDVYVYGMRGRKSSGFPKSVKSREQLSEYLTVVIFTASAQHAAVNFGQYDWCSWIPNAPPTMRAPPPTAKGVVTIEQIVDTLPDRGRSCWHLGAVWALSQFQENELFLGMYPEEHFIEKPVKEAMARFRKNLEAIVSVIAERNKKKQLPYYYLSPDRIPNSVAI
Put plainly: Inhibition of 5-Lipoxygenase in arachidonic acid-stimulated human neutrophils assessed as residual activity at 10 uM after 15 mins by HPLC analysis in presence of A23187.
Details: not given
In outline: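 Human neutrophils, 5 × 10^6/mL in PBS/glucose/1 mM CaCl2, preincubated 15 min at RT, then 2.5 µM A23187 plus 20 µM AA for 10 min at 37 °C. Methanol stop, PGB1 internal standard, HPLC of LTB4, its all-trans isomers and 5-H(p)ETE. Residual % versus 0.3% DMSO vehicle, mean ± SEM, n = 3–5. IC50 by linear interpolation from 4–5 concentrations.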
Regarding `CCOC(=O)C1CCN(C(=O)CCc2cc(-c3ccc(C)cc3)n(-c3ccccc3)n2)CC1`, the Activity is 6.7%.

As for `CC(C)(C)c1ccc(CN2CCN(C(=O)CCc3cc(-c4ccc(F)cc4)n(-c4ccc(Cl)nn4)n3)CC2)cc1`, the Activity stood at 23.4%.

Turning to `CCOC(=O)C1CCN(C(=O)CCc2cc(-c3ccc(C(F)(F)F)cc3)n(-c3ccc(Cl)nn3)n2)CC1`, the Activity is 62%.

Regarding `Cc1ccc(-c2cc(CCC(=O)Oc3ccc(C(C)C)cc3)nn2-c2ccc3ccccc3n2)cc1`, the Activity is 65.4%.

The next assay concerns the target T3, Polyunsaturated fatty acid lipoxygenase ALOX15 (Homo sapiens) (UniProt P16050).
T3 sequence (whole entry): T1 sequence (P16050 whole entry)
Nature of the assay: Inhibition of 15-Lipoxygenase-mediated 15-HETE in human neutrophil assessed as residual activity at 30 uM after 15 mins by HPLC analysis.
Details: not given
Summed up:
as §1
Consider `CCOC(=O)C1CCN(C(=O)CCc2cc(-c3ccc(C)cc3)n(-c3ccccc3)n2)CC1`, for which the Activity is 196%.

For `CC(C)(C)c1ccc(CN2CCN(C(=O)CCc3cc(-c4ccc(F)cc4)n(-c4ccc(Cl)nn4)n3)CC2)cc1`, the Activity is 175%.

Take `CCOC(=O)C1CCN(C(=O)CCc2cc(-c3ccc(C(F)(F)F)cc3)n(-c3ccc(Cl)nn3)n2)CC1`: the Activity amounted to 71%.

Take `Cc1ccc(-c2cc(CCC(=O)Oc3ccc(C(C)C)cc3)nn2-c2ccc3ccccc3n2)cc1`: the Activity was determined as 92%.

In a further assay the target is T4, Polyunsaturated fatty acid lipoxygenase ALOX12 (Homo sapiens) (UniProt P18054).
T4 sequence (whole entry): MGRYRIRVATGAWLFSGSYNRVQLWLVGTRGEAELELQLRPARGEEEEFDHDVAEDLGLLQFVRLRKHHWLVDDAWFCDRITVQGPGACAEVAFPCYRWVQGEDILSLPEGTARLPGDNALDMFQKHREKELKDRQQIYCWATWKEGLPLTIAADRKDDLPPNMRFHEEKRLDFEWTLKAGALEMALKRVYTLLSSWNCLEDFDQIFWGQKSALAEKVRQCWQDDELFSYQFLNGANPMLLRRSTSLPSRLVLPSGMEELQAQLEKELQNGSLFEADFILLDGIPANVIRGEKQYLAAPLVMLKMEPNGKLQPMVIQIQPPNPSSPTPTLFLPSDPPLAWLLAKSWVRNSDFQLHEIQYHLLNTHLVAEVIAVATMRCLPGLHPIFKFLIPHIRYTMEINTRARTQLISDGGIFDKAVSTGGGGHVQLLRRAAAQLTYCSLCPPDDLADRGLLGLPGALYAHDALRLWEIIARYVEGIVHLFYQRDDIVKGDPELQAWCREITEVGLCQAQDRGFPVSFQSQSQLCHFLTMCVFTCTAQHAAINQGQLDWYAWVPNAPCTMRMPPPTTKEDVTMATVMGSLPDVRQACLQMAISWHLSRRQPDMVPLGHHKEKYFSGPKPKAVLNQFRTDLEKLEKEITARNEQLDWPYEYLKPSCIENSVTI
Put plainly: Inhibition of 12-Lipoxygenase-mediated 12-HETE in human neutrophil assessed as residual activity at 30 uM after 15 mins by HPLC analysis.
Details: not given
Summed up: as §1
In the case of `CCOC(=O)C1CCN(C(=O)CCc2cc(-c3ccc(C)cc3)n(-c3ccccc3)n2)CC1`, the Activity is 98%.

`CC(C)(C)c1ccc(CN2CCN(C(=O)CCc3cc(-c4ccc(F)cc4)n(-c4ccc(Cl)nn4)n3)CC2)cc1`: the Activity worked out at 103%.

With `CCOC(=O)C1CCN(C(=O)CCc2cc(-c3ccc(C(F)(F)F)cc3)n(-c3ccc(Cl)nn3)n2)CC1`, the Activity came to 90.4%.

With `Cc1ccc(-c2cc(CCC(=O)Oc3ccc(C(C)C)cc3)nn2-c2ccc3ccccc3n2)cc1`, the Activity came to 67.8%.

Another assay deals with T5, Polyunsaturated fatty acid lipoxygenase ALOX12 (Homo sapiens, UniProt P18054).
T5 sequence (P18054 whole entry): T4 sequence (whole entry)
Nature of the assay: Inhibition of 12-Lipoxygenase-mediated 12-HETE in human neutrophil after 15 mins by HPLC analysis.
Details: not given
Summed up: as §1
`CCOC(=O)C1CCN(C(=O)CCc2cc(-c3ccc(C)cc3)n(-c3ccccc3)n2)CC1` returned an IC50 of more than 10 µM.

The compound `CC(C)(C)c1ccc(CN2CCN(C(=O)CCc3cc(-c4ccc(F)cc4)n(-c4ccc(Cl)nn4)n3)CC2)cc1` displayed an IC50 of more than 10 µM.

The compound `CCOC(=O)C1CCN(C(=O)CCc2cc(-c3ccc(C(F)(F)F)cc3)n(-c3ccc(Cl)nn3)n2)CC1` returned an IC50 of more than 10 µM.

For the compound `Cc1ccc(-c2cc(CCC(=O)Oc3ccc(C(C)C)cc3)nn2-c2ccc3ccccc3n2)cc1`, the IC50 was more than 10 µM.

The subject of another assay is A549. Put plainly: Inhibition of mPGES1-mediated PGE2 production in IL1-beta stimulated human A549 cells assessed as residual activity at 10 uM after 15 mins.
Details: not given
It is filed as cell-based. In outline: (§2)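 Microsomes from IL-1β (1 ng/ml, 72 h) stimulated A549 cells, diluted in 0.1 M potassium phosphate pH 7.4 with 2.5 mM glutathione. Compound or 1% DMSO added, 15 min at 4 °C. Started with 20 µM PGH2 (final), 1 min at 4 °C. Stopped with FeCl2/citric acid containing 11β-PGE2 internal standard. PGE2 by RP-C18 solid-phase extraction and peak integration.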
Consider `CCOC(=O)C1CCN(C(=O)CCc2cc(-c3ccc(C)cc3)n(-c3ccccc3)n2)CC1`, for which the Activity was found to be 82.6%.

Regarding `CC(C)(C)c1ccc(CN2CCN(C(=O)CCc3cc(-c4ccc(F)cc4)n(-c4ccc(Cl)nn4)n3)CC2)cc1`, the Activity came out at 75.6%.

Take `CCOC(=O)C1CCN(C(=O)CCc2cc(-c3ccc(C(F)(F)F)cc3)n(-c3ccc(Cl)nn3)n2)CC1`: the Activity turned out to be 103%.

Turning to `Cc1ccc(-c2cc(CCC(=O)Oc3ccc(C(C)C)cc3)nn2-c2ccc3ccccc3n2)cc1`, the Activity was found to be 88%.

Tested on in a further assay: not listed separately
Put plainly: Inhibition of mPGES1-mediated PGE2 production in IL1-beta stimulated human A549 cells after 15 mins. It is filed as cell-based. As to conditions: A549, 0.25 h. In outline:
as §2
Regarding `CCOC(=O)C1CCN(C(=O)CCc2cc(-c3ccc(C)cc3)n(-c3ccccc3)n2)CC1`, the IC50 was more than 10 µM.

On to `CC(C)(C)c1ccc(CN2CCN(C(=O)CCc3cc(-c4ccc(F)cc4)n(-c4ccc(Cl)nn4)n3)CC2)cc1`, for which the IC50 was more than 10 µM.

Take `CCOC(=O)C1CCN(C(=O)CCc2cc(-c3ccc(C(F)(F)F)cc3)n(-c3ccc(Cl)nn3)n2)CC1`: the IC50 is more than 10 µM.

Turning to `Cc1ccc(-c2cc(CCC(=O)Oc3ccc(C(C)C)cc3)nn2-c2ccc3ccccc3n2)cc1`, the IC50 was more than 10 µM.
